Screening results from PubChem BioAssay.
The list is not random: actives were taken first. Their share in the collection is about 1.4%.
NR1D1 modulator: Rev-erb alpha (human) modulation; P20393; Rev-erbα–FITC-DNA binding, fluorescence polarization, 90 min; activity, % at 10 µM; 370,000 tested, 0.79% active; AID 1259318;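 active = activity above about 14%, limit read from the data; passing the limit was not always enough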
NR2E3 ag-1: agonists of human nuclear receptor NR2E3; Q9Y5X4; GST-NR2E3/biotin-RetCOR TR-FRET, 1536-well; inhibition of corepressor binding, % at 4.78 µM; 320,000 tested, 0.12% active;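 active = percent inhibition above the cutoff of mean plus 3 SD of all tested compounds, set per screening campaign, cut at about 20% in these data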
Target sequence (Q9Y5X4 whole entry, looked up): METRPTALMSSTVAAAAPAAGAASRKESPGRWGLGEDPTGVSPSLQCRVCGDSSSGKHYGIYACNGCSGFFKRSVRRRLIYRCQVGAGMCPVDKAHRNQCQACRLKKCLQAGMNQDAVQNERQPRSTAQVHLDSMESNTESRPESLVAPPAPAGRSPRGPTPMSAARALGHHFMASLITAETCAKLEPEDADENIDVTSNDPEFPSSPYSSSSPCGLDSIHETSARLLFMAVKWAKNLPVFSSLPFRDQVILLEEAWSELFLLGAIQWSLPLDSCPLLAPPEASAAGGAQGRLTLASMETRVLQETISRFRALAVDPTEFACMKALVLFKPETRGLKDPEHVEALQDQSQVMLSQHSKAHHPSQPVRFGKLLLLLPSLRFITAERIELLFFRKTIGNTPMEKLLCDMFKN
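Test system: GST-NR2E3 and biotin-RetCOR proteins | Quantity: 1.35 nM GST-tagged NR2E3 final | Medium: Tris pH 7.5 | Also added: 7 nM biotin-RetCOR | Dosing: Compound at 4.8 µM, single dose | Timing: 5 h at 4 °C | Detection: Time-resolved FRET | Read-out basis: Percent inhibition | Benchmarks: Biotin wells as high control, 0.6% DMSO wells as low control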
NR2E3 ag-2: human photoreceptor-specific nuclear receptor agonism; inhibition of corepressor binding, % at 3.98 µM; Q9Y5X4; 360,000 tested, 0.35% active; CHO-S Gal4-NCOR/VP16-NR2E3 two-hybrid, luciferase;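 active = inhibition above the mean of all tested compounds plus 3 SD, cut at about 70% in these data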;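 also: higher means lower luciferase signal from less NR2E3 corepressor binding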
PG9 Ab binder: small molecules binding HIV-1 gp120 antibody PG9; TR-FRET gp120-PG9 antibody binding; inhibition, % at 6.7 µM; 360,000 tested, 0.43% active; in the data active = inhibition above about 8.5%
NR2E3 ag confirm-1: confirmation of human NR2E3 nuclear receptor agonists | activation (reported as inhibition), % at 3.98 µM | cell-free NR2E3 corepressor release, TR-FRET, 5 h | 360 tested, 39% active | shares compounds with NR2E3 ag-1; in the data active = activation above about 20%
PPARg-NCOR2 ctr: releases PPARgamma from NCOR2 in NR2E3 counter-screen | shares compounds with NR2E3 ag-1 | TR-FRET PPARg-NCOR2 coregulator interaction, biochemical | inhibition, % at 3.98 µM | 360 tested, 45% active | AID 504787; in the data active = inhibition above about 20%
NR2E3 ag confirm-2: NR2E3 agonism confirmed in two-hybrid assay; CHO-S mammalian two-hybrid NR2E3-NCOR, luciferase luminescence; 2,300 tested, 51% active; inhibition, % at 3.98 µM; shares compounds with NR2E3 ag-2;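 active = average inhibition above a cutoff equal to the mean inhibition of all tested compounds plus one SD, cut at about 70% in these data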
GAL4-VP16 luc: GAL4-VP16 reporter inhibition in NR2E3 agonist counterscreen; shares compounds with NR2E3 ag-2; CHO-S GAL4-VP16 luciferase reporter, luminescence; inhibition, % at 3.98 µM; 2,300 tested, 29% active;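 active = mean inhibition above a cutoff equal to the average over all tested compounds plus one standard deviation, cut at about 70% in these data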;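 also: luciferase from a UAS reporter driven by GAL4-VP16 transactivation; higher means less reporter light so more repression of VP16 activity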
PG9 bind confirm: PG9 antibody binding, confirmed; shares compounds with PG9 Ab binder; 1,500 tested, 90% active; TR-FRET PG9 antibody binding, biochemical; inhibition, % at 6.7 µM; AID 651571; in the data active = inhibition above about 9%
PGV04 Ab binding: PGV04 control antibody binding, counter-screen; 1,500 tested, 95% active; TR-FRET PGV04 antibody-gp120 binding, biochemical; shares compounds with PG9 Ab binder; inhibition, % at 6.7 µM; in the data active = inhibition above about 9.5%
Of the large screens only hits and unclear results are named; the others gave an inactive call (follow-up assays come after a bar, where shown); ! = a repeat was not active.

CC(=NNC(=S)N1CC2CCC(CC2)C1)c1nccs1	NR2E3 ag-2 96 (no result: NR2E3 ag-1) | NR2E3 ag confirm-2 100 | GAL4-VP16 luc 85
CC(C)(C)NCC(O)c1ccccc1Cl (stereo not given)	none (no result: NR2E3 ag-1, NR2E3 ag-2, PG9 Ab binder)
CC(=O)c1cn(Cc2ccccc2C#N)c2ccccc12	NR2E3 ag-2 75 | NR2E3 ag confirm-2 88 | GAL4-VP16 luc 85
CC(=O)OCC1=C(C(=O)O)N2C(=O)[C@@H](NC(=O)CCCC(N)C(=O)O)C2SC1 (stereo not given in full)	none (no result: NR2E3 ag-1, NR2E3 ag-2, PG9 Ab binder)
CCOP(=O)(OCC)OCC	none
C[CH2][Hg][S]c1ccccc1C(=O)O	NR2E3 ag-2 93
COC(COC(N)=O)C1=C(N2CC2)C(=O)C(C)=C(N2CC2)C1=O (stereo not given)	none (no result: NR2E3 ag-1)
CC(=O)[O][Hg][c]1ccccc1	none (no result: NR2E3 ag-1, NR2E3 ag-2, PG9 Ab binder)
CCN1/C(=C\C=C\C2=[N+](CC)c3ccccc3C2(C)C)C(C)(C)c2ccccc21	NR2E3 ag-2 104 (no result: NR1D1 modulator, PG9 Ab binder)
N#CC(C#N)=NNc1ccc(-n2ccc(C(F)(F)F)n2)cc1	NR2E3 ag-2 96 | NR2E3 ag confirm-2 inactive | GAL4-VP16 luc inactive
C[C@H]1[C@H](O)[C@@H](C)/C=C/C=C/CC/C=C/C=C/C=C/C=C/C(OC2O[C@H](C)[C@@H](O)[C@H](N)[C@@H]2O)CC2O[C@](O)(CC(O)C(O)CCC(O)CC(O)CC(O)CC(=O)O[C@H]1C)CC(O)C2C(=O)O (stereo not given in full)	none (no result: NR2E3 ag-1, NR2E3 ag-2, PG9 Ab binder)
CC(=O)NC1CCSC1=O (stereo not given)	none (no result: NR2E3 ag-1, NR2E3 ag-2, PG9 Ab binder)
O=C1C=C2C=C[C@@H]3C[C@@]2(O1)[C@H]1CCCCN31	none (no result: NR2E3 ag-1, NR2E3 ag-2, PG9 Ab binder)
C=CCN1CC[C@]23c4c5ccc(O)c4O[C@@H]2C(=O)CC[C@@]3(O)[C@H]1C5	none (no result: NR2E3 ag-1, NR2E3 ag-2, PG9 Ab binder)
CCC(=O)O[C@H]1CCC2C3CCC4=CC(=O)CC[C@]4(C)C3CC[C@@]21C (stereo not given in full)	none (no result: NR2E3 ag-1, NR2E3 ag-2, PG9 Ab binder)
CCC(=NCCc1c[nH]c2ccccc12)c1c(O)n(C)c(=O)n(C)c1=O	NR2E3 ag-2 73 | NR2E3 ag confirm-2 87 | GAL4-VP16 luc 77
Cc1cc(O)c2c(c1)C(=O)C13C(=C2O)C(=O)[C@H]2[C@@H](O)[C@@H]1[C@H]1[C@H](O)[C@@H]3C(=O)C3=C(O)c4c(O)cc(C)cc4C(=O)C312 (stereo not given in full)	NR2E3 ag-2 102 (no result: NR1D1 modulator, PG9 Ab binder)
CC(C)COC(=O)c1ccccc1C(=O)OCC(C)C	none
Cc1cccc(Cc2cnc[nH]2)c1C	none (no result: NR2E3 ag-1, NR2E3 ag-2, PG9 Ab binder)
CC(=O)OC[C@]12CCC(C)=C[C@H]1O[C@@H]1[C@H](O)[C@@H](OC(C)=O)[C@@]2(C)[C@]12CO2	NR2E3 ag-2 102 | NR2E3 ag confirm-2 100 | GAL4-VP16 luc 99
CCC(=NCCOc1ccc(Cl)cc1)c1c(O)n(C)c(=O)n(C)c1=O	NR2E3 ag-2 79 | NR2E3 ag confirm-2 96 | GAL4-VP16 luc 83
CNC(=O)Oc1cccc2c1OC(C)(C)C2	none (no result: NR2E3 ag-1, NR2E3 ag-2, PG9 Ab binder)
CCOP(=O)(CCP(=O)(OCC)OCC)OCC.C[CH2][Sn]([Cl])([Cl])[CH2]C	NR2E3 ag-2 91 (no result: NR2E3 ag-1) | NR2E3 ag confirm-2 100 | GAL4-VP16 luc inactive
C#C[C@@H]1CC2C3CCC4=C[C@@H](OC(C)=O)CCC4C3CC[C@]2(C)[C@H]1OC(C)=O (stereo not given in full)	none (no result: NR2E3 ag-1, NR2E3 ag-2, PG9 Ab binder)
O=C1CC2OCC=C3CN4CC[C@]56c7ccccc7N1C5[C@H]2[C@H]3CC46 (stereo not given in full)	none (no result: NR2E3 ag-1, NR2E3 ag-2, PG9 Ab binder)
C[C@]12CC[C@H](O)CC1=CCC1C2CC[C@]2(C)C(=O)CC[C@@H]12 (stereo not given in full)	none (no result: NR2E3 ag-1, NR2E3 ag-2, PG9 Ab binder)
NC(Cc1cc(O)c(O)cc1O)C(=O)O (stereo not given)	NR2E3 ag-1 25 (no result: NR1D1 modulator, NR2E3 ag-2, PG9 Ab binder) | NR2E3 ag confirm-1 38 | PPARg-NCOR2 ctr inactive
CCN1C(=O)C(=C2C=C(C)N(Cc3ccco3)C(C)=C2)C(=O)N(CC)C1=S	NR2E3 ag-1 25, PG9 Ab binder 20 | NR2E3 ag confirm-1 inactive | PPARg-NCOR2 ctr inactive | PG9 bind confirm 22 | PGV04 Ab binding 27
O=Cc1cn(Cc2ccccc2F)c2ccccc12	none
O=c1[nH]c2ccccc2n1C1CCN(C(CCc2ccccc2)c2nnnn2-c2ccc3c(c2)OCCO3)CC1 (stereo not given)	none (no result: NR2E3 ag-1) | NR2E3 ag confirm-2 inactive | GAL4-VP16 luc inactive
CC(C)(N)Cc1ccccc1	none (no result: NR2E3 ag-1, NR2E3 ag-2, PG9 Ab binder)
CN1CCc2cc3c(cc2C1O)OCO3 (stereo not given)	none (no result: NR2E3 ag-1, NR2E3 ag-2, PG9 Ab binder)
CC(C)NCC(O)c1ccccc1Cl (stereo not given)	none (no result: NR2E3 ag-1, NR2E3 ag-2, PG9 Ab binder)
CC(O)C1C=CC=CC(=O)OC2CC3OC4C5OC5(C)CCC4(COC(=O)C4OC4(C)C(O)CO1)C2(C)C31CO1 (stereo not given)	NR2E3 ag-2 101 (no result: NR2E3 ag-1) | NR2E3 ag confirm-2 99 | GAL4-VP16 luc 97
CC1=C(N2CC2)C(=O)C(CO)=C(N2CC2)C1=O	none (no result: NR2E3 ag-1) | NR2E3 ag confirm-2 99 | GAL4-VP16 luc 96
CCn1nc(-c2cccs2)nc2c(=O)n(C)c(=O)nc1-2	NR2E3 ag-2 106 (no result: NR1D1 modulator, NR2E3 ag-1, PG9 Ab binder)
CC(=O)c1cn(Cc2ccccc2F)c2ccccc12	NR2E3 ag-2 83 (no result: NR2E3 ag-1) | NR2E3 ag confirm-2 90 | GAL4-VP16 luc 75
CC(=O)OC1C(=O)OCC23CCC4(C)OC4C2OC2CC(OC(=O)C=CC=CC(=O)OCCC1C)C3(C)C21CO1 (stereo not given)	NR2E3 ag-2 102 (no result: NR2E3 ag-1) | NR2E3 ag confirm-2 99 | GAL4-VP16 luc 99
C=CC[C@]1(O)CCC2C3CCC4=CC(=O)CCC4=C3C=C[C@@]21C (stereo not given in full)	none (no result: NR2E3 ag-1, NR2E3 ag-2, PG9 Ab binder)
NCCc1cc(O)c(O)cc1O	PG9 Ab binder 11! (no result: NR2E3 ag-1)
C[C@H]1CCC/C=C/[C@@H]2C[C@H](O)C[C@H]2[C@H](O)/C=C/C(=O)O1	NR2E3 ag-2 95 | NR2E3 ag confirm-2 99 | GAL4-VP16 luc inactive
Cc1cc(C)n(-c2ccc(NN=C(C#N)C#N)cc2)n1	none
